Laboratory results published in publication PMC6848909 (British Journal of Clinical Pharmacology, 2019).
Where two headings read alike, the source gives them in different places. Marks after values point to notes of the source that are not given here.

Tests used:
[1] = format: in vivo, human; conditions: for Metabolic ratio of AUC0–inf, metabolite/belinostat / Metabolic ratio of Cmax, metabolite/belinostat: Cycle 1 Day −7, geometric mean (geometric SD)
[2] = Phase 1 safety: adverse events; format: in vivo, human
[3] = system: solid tumours or lymphomas; assay: Tumour response by RECIST 1.1; format: in vivo, human
In short: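 CT scans were done at baseline and every 2 cycles, with response per RECIST 1.1. Dosing was IV over 30 min on days 1–5 of 21-day cycles, at doses set by liver-function cohort and dose level, after a single 400 mg/m2 dose on Cycle 1 Day −7. Cohorts were defined by bilirubin and AST relative to ULN.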

[4] = cited from earlier work
[5] = cited from earlier work; remark: listed apart in the source
[6] = patients with hepatocellular carcinoma; cited from earlier work
[7] = combination with 13‐cis‐retinoic acid; cited from earlier work
[8] = mild liver dysfunction (n = 25)
[9] = severe liver dysfunction (n = 15)
[10] = Dose level 1, mild (n = 9), at least possibly related
[11] = Dose level 1, moderate (n = 6), at least possibly related
[12] = Dose level 1, normal (n = 14), at least possibly related
[13] = Dose level 1, severe (n = 9), at least possibly related
[14] = Dose level 2, mild (n = 14), at least possibly related
[15] = Dose level 2, moderate (n = 6), at least possibly related
[16] = Dose level 2, severe (n = 5), at least possibly related

O=C(/C=C/c1cccc(S(=O)(=O)Nc2ccccc2)c1)NO[C@@H]1O[C@H](C(=O)O)[C@@H](O)[C@H](O)[C@H]1O [Belinostat glucuronide, belinostat glucuronide]
Metabolic ratio of AUC0–inf, metabolite/belinostat [1, 8]: 21.8 (1.63) ^d
Metabolic ratio of Cmax, metabolite/belinostat [1, 8]: 3.57(1.47) ^c
Metabolic ratio of AUC0–inf, metabolite/belinostat ([1]; normal liver function (n = 14)): 18.7 (1.63)
Metabolic ratio of Cmax, metabolite/belinostat ([1]; normal liver function (n = 14)): 3.78 (1.47)
Metabolic ratio of AUC0–inf, metabolite/belinostat [1, 9]: 17.7 (1.91)
Metabolic ratio of Cmax, metabolite/belinostat [1, 9]: 2.85 (1.51)

O=C(/C=C/c1cccc(S(=O)(=O)Nc2ccccc2)c1)NO [Belinostat, belinostat]
Clearance as % of liver blood flow (extraction) ([1]; normal liver function, clearance 661 mL/min/m^2): 76%
Increase in half‐life from normal to severe ([1]; normal vs severe liver dysfunction cohort, not statistically significant): 33%
Patients with at least 1 grade ≥ 3 adverse event at least possibly related to study drug ([2]; All dose levels, all patients, n = 66): 14 (21.2) number (%) of patients
Patients with at least 1 grade ≥ 3 adverse event at least possibly related to study drug ([2]; All dose levels, mild dysfunction, n = 23): 4 (17.4) number (%) of patients
Patients with at least 1 grade ≥ 3 adverse event at least possibly related to study drug ([2]; All dose levels, moderate dysfunction, n = 12): 3 (25) number (%) of patients
Patients with at least 1 grade ≥ 3 adverse event at least possibly related to study drug ([2]; All dose levels, normal liver function, n = 14): 5 (35.7) number (%) of patients
Patients with at least 1 grade ≥ 3 adverse event at least possibly related to study drug ([2]; All dose levels, severe dysfunction, n = 17): 2 (11.8) number (%) of patients
Patients with at least 1 grade ≥ 3 adverse event at least possibly related to study drug ([2]; Dose level 1 (250 mg/m^2), severe dysfunction, n = 9): 1 (11.1) number (%) of patients
Patients with at least 1 grade ≥ 3 adverse event at least possibly related to study drug ([2]; Dose level 1 (500 mg/m^2), moderate dysfunction, n = 6): 1 (16.7) number (%) of patients
Patients with at least 1 grade ≥ 3 adverse event at least possibly related to study drug ([2]; Dose level 1 (750 mg/m^2), mild dysfunction, n = 9): 1 (11.1) number (%) of patients
Patients with at least 1 grade ≥ 3 adverse event at least possibly related to study drug ([2]; Dose level 1 (1000 mg/m^2), normal liver function, n = 14): 5 (35.7) number (%) of patients
Patients with at least 1 grade ≥ 3 adverse event at least possibly related to study drug ([2]; Dose level 1, all patients, n = 38): 8 (21.1) number (%) of patients
Anaemia, Grade 2 [2, 10]: 1 number of patients
Fatigue, Grade 2 [2, 10]: 1 number of patients
Fatigue, Grade 3 [2, 10]: 1 number of patients
Vomiting, Grade 2 [2, 10]: 1 number of patients
Anaemia, Grade 2 [2, 11]: 3 number of patients
Fatigue, Grade 2 [2, 11]: 1 number of patients
Lymphocyte count decreased, Grade 2 [2, 11]: 1 number of patients
Lymphocyte count decreased, Grade 3 [2, 11]: 1 number of patients
Anaemia, Grade 2 [2, 12]: 1 number of patients
Anaemia, Grade 3 [2, 12]: 1 number of patients
Fatigue, Grade 2 [2, 12]: 2 number of patients
Fatigue, Grade 3 [2, 12]: 1 number of patients
Lymphocyte count decreased, Grade 2 [2, 12]: 1 number of patients
Lymphocyte count decreased, Grade 3 [2, 12]: 3 number of patients
Nausea, Grade 2 [2, 12]: 3 number of patients
Vomiting, Grade 2 [2, 12]: 1 number of patients
Fatigue, Grade 2 [2, 13]: 1 number of patients
Vomiting, Grade 2 [2, 13]: 1 number of patients
Lung infection, Grade 5 ([2]; Dose level 1, severe (n = 9), possibly related): 1 number of patients
Patients with at least 1 grade ≥ 3 adverse event at least possibly related to study drug ([2]; Dose level 2 (350 mg/m^2), severe dysfunction, n = 8): 1 (12.5) number (%) of patients
Patients with at least 1 grade ≥ 3 adverse event at least possibly related to study drug ([2]; Dose level 2 (750 mg/m^2), moderate dysfunction, n = 6): 2 (33.3) number (%) of patients
Patients with at least 1 grade ≥ 3 adverse event at least possibly related to study drug ([2]; Dose level 2 (1000 mg/m^2), mild dysfunction, n = 14): 3 (21.4) number (%) of patients
Patients with at least 1 grade ≥ 3 adverse event at least possibly related to study drug ([2]; Dose level 2, all patients, n = 28): 6 (21.4) number (%) of patients
Anaemia, Grade 2 [2, 14]: 3 number of patients
Fatigue, Grade 2 [2, 14]: 2 number of patients
Fatigue, Grade 3 [2, 14]: 2 number of patients
Lymphocyte count decreased, Grade 2 [2, 14]: 4 number of patients
Nausea, Grade 2 [2, 14]: 3 number of patients
Vomiting, Grade 2 [2, 14]: 1 number of patients
Vomiting, Grade 3 [2, 14]: 1 number of patients
Anaemia, Grade 2 [2, 15]: 1 number of patients
Bilirubin increased, Grade 2 [2, 15]: 1 number of patients
Bilirubin increased, Grade 3 [2, 15]: 2 number of patients
Fatigue, Grade 2 [2, 15]: 1 number of patients
Fatigue, Grade 3 [2, 15]: 2 number of patients
Anaemia, Grade 2 [2, 16]: 1 number of patients
Lymphocyte count decreased, Grade 2 [2, 16]: 2 number of patients
Grade 2 or greater anaemia attributed to the study drug ([2]; all treated patients): 17.1%
Grade 2 or greater fatigue attributed to the study drug ([2]; all treated patients): 21.9%
Grade 2 or greater lymphopenia attributed to the study drug ([2]; all treated patients): 18.8%
Patients with grade ≥ 3 toxicity ([2]; mild cohort (4/23)): 17.4%
DLTs ([2]; mild cohort, DL 2 (1000 mg/m^2), 6 evaluable patients): no DLTs
Patients with grade ≥ 3 toxicity ([2]; moderate cohort (3/12)): 25%
DLTs ([2]; moderate cohort, DL 2 (750 mg/m^2), 3 evaluable patients): no DLTs
Patients with a grade ≥ 3 AE ([2]; normal cohort (5/14)): 35.7%
MTD ([2]; patients with mild dysfunction, same as recommended phase 2 dose): 1000 mg/m^2/day
DLTs ([2]; severe cohort, DL 1 (250 mg/m^2), 6 evaluable patients, grade 5 lung infection): 1
Complete or partial responses ([3]; any of the 4 cohorts): No complete or partial responses
Patients with stable disease ([3]; of 47 patients evaluable for response): 28%
Patients with stable disease ([3]; of 47 patients evaluable for response, after the first 2 cycles): 13 patients
Patients with stable disease ([3]; on DL 1): 11 patients
Patients with stable disease ([3]; on DL 2): 2 patients
Time on study treatment, median ([3]; patients with stable disease): 4 21‐day cycles
Time on study treatment, range ([3]; patients with stable disease): 2–12 cycles
% of dose by glucuronidation (UGT1A1 and UGT2B7), clinical mass balance [4]: 41.4%
% of dose by methylation, clinical mass balance [4]: 1.9%
Total administered belinostat excreted unchanged in the urine [4]: up to 2%
Patients who experienced DLT ([5]; at 1200 mg/m^2/day): 3 of 5
Recommended phase 2 dose ([5]; days 1–5 of a 21‐day cycle): 1000 mg/m^2/day
MTD (not reached at highest dose tested) [6]: ≥ 1400 mg/m^2/day
MTD (not reached) [7]: ≥ 2000 mg/m^2/day
